By inhibition is commonly meant the drop in the measured response relative to a control, in per cent.

Activity calls are given as the source filed them.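 Rule for the calls, unless noted: active = inhibition above 20% together with a positive visual image hit; inconclusive = visual image hit but inhibition not above 20%; inactive = no visual image hit.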

Assay [1] is described as follows: inhibitors of TNFa-induced NFkB p65 translocation, primary screen, imaging, HUVEC, MLSMR starter and 10KST1 sets (AID 438).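 For inhibition: signal is the nuclear over cytoplasmic p65 intensity ratio per well.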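 Note: compound added about 3h40 before a 20 min TNFalpha stimulation.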 Particulars: HUVEC TNFa-induced p65 nuclear translocation; cell count: measured here: nuclei count (cytotoxicity indicator), at 2.08 µM; inhibition: at 2 µM, stronger effect = higher value, 0% TNFa-plus-vehicle, 100% no-TNFa wells.
Assay [2] can be described thus: endothelial E-selectin expression blockers – imaging, HUVEC, immunofluorescence, MLSMR starter and 10KST1 sets, primary screen (AID 487;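 active = visually confirmed hit in the image check and inhibition above 20%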;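 for inhibition: signal is fraction of cell area covered by stained E-selectin grains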;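 for nuclei count: 100% = median nuclei count of all wells on the same plate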). Particulars: HUVEC TNFalpha-induced E-selectin immunofluorescence imaging, at 2 µM; inhibition: stronger effect = higher value; nuclei count: measured here: cell number, toxicity.
Assay [3] is described as follows: Primary imaging screen for DUSP6 inhibitors that restore phospho-Erk in transfected HeLa cells, chemical complementation (AID 609;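 active = compounds giving at least 50% inhibition in the cell-based MKP-3 phosphatase rescue imaging test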;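 for inhibition: phospho-Erk level distribution per well compared with pooled transfected vehicle control wells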). Particulars: HeLa MKP-3 transfected, phospho-Erk imaging KS statistic, at 10 µM, cells stimulated with TPA for 15 min.
The target of assay [4] is Dual specificity protein phosphatase 6 (Homo sapiens) (UniProt Q16828). The description is as above. Particulars: HeLa MKP-3 transfected, phospho-Erk imaging KS statistic; at 10 µM; stronger effect = higher value; cells stimulated with TPA for 15 min.
In assay [5] the target is Voltage-gated potassium channel subunit beta-2 (Rattus norvegicus) (UniProt P62483). Nature of the assay: inhibitors of rat Kvbeta2 reductase activity – biochemical, NADPH fluorescence, primary screen (AID 622;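 active = fluorescence slope higher than the sample average by over 3 SD, cut at about -0.22 in these data, passing the limit was not always enough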;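 note: slope of raw intensity against log time taken from 70 to 1610 s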). Particulars: recombinant KvBeta, 4-cyanobenzaldehyde reduction, at 10 µM, stronger effect = higher value.
Assay [6] shares this target. The assay is described as follows: enhancers of rat Kvbeta2 NADPH turnover – biochemical, NADPH fluorescence, primary screen (AID 623;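 active = NADPH fluorescence slope more negative than the mean of all samples by about 3 SD, 99.7% confidence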;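 note: fluorescence intensity change per second fitted from 20 to 320 s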). Particulars: Recombinant KvBeta, NADPH fluorescence decrease slope, 10 min; at 10 µM; stronger effect = lower value.
The target in assay [7] is Muscarinic acetylcholine receptor M4 (Homo sapiens) (UniProt P08173). Nature of the assay: M4-linked GIRK flux change, two-sided – cell-based, HEK293 M4/GIRK, thallium flux, BTC-AM, M4 allosteric agonist project, primary screen (AID 625;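 active = fluorescence slope after compound addition differing from the mean of all tested samples at 99.7% confidence, mostly higher but some lower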;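 note: thallium influx through GIRK channels coupled to M4 in HEK293 cells with BTC-AM dye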). Particulars: at 10 µM, actives lie on both sides. In a few lines:
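System: HEK293 cells with M4 receptor and GIRK channels | Incubation: Cells overnight at 37 °C, BTC-AM loading 1 h, reads 2 min total | Technique: Kinetic BTC-AM fluorescence sampled at 1 Hz, 10 s pre-addition baseline | Measure: Post-addition slope, 15–24 s, of baseline-normalized fluorescence | Control set: Carbachol positive, DMSO negative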

Assay [8] can be described thus: inhibitors of larval lipid processing in zebrafish, primary screen, whole organism, PED6 fluorescence, gall bladder and intestine (AID 686;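 active = a full or partial loss of lipid-probe fluorescence in the fish gall bladder, intestine or both, judged by eye; inactive = no fluorescence loss, or compound toxic to the fish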;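 note: larvae 5 to 7 days old with five fish per well; signal comes from phospholipase A2 cleavage of quenched PED6 carried via bile; overnight exposure to compound and PED6 before scoring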). Particulars: Zebrafish larvae PED6 lipid processing, fluorescence scoring; screened at 20 µM (by protocol). In outline:
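Test system – live zebrafish larvae aged 5-7 days, whole organism · Buffer or medium – E3 fish medium · Reagent – quenched phospholipase substrate PED6, 100 nM final, ingested by larvae · Doses – 20 µM single dose · Incubation – overnight compound and PED6 incubation · Technique – visual fluorescence microscopy scoring of gall bladder, gut · Read-out basis – visual per-well fluorescence inhibition score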

A short description of assay [9]: loss of swimming-algae plug formation – whole organism, Chlamydomonas reinhardtii, WT vs cilia-less mutant, absorbance, 96-well, primary screen (AID 463189;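 active = inhibition at or above 50% relative to wild type and mutant plate controls; inactive = inhibition below 50%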;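 note: 0% = wild type cc124 cells in DMSO and 100% = ciliumless bld1 mutant cells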). Particulars: Chlamydomonas reinhardtii gravitaxis, OD600 absorbance, 2 days; at 10 µM; stronger effect = higher value.
Setting [10] is: measured here: cell density z-score.
The mark [11] stands for this setting: measured here: nuclear c-Myc green intensity z-score.
Setting [12] is: measured here: nuclear pErk red intensity z-score, stronger effect = higher value.

Sequence of Voltage-gated potassium channel subunit beta-2 (Rattus norvegicus) (P62483 whole entry, looked up): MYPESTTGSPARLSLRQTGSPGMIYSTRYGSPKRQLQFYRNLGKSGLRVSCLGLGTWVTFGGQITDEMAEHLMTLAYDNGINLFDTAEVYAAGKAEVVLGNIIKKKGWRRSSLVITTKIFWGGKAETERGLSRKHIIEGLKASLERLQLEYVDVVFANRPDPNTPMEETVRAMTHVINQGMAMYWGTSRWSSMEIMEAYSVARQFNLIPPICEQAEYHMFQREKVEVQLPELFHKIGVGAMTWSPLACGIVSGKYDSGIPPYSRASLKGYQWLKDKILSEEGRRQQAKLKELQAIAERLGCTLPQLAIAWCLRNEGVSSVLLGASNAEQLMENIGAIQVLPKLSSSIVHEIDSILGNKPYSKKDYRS
Sequence of Muscarinic acetylcholine receptor M4 (Homo sapiens) (P08173 whole entry, looked up): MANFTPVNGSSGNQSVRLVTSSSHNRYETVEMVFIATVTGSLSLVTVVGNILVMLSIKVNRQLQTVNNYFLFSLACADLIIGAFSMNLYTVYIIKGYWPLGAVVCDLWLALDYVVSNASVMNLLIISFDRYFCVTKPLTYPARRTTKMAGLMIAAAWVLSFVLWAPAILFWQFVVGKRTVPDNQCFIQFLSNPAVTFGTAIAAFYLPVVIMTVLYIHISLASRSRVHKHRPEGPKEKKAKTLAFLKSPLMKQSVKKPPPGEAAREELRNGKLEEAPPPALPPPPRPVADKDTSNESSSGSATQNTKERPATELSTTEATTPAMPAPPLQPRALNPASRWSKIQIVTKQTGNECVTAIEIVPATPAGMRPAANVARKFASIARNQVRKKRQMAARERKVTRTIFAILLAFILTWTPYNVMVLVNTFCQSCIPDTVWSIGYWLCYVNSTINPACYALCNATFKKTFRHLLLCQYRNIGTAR
Sequence of Dual specificity protein phosphatase 6 (Homo sapiens) (Q16828 whole entry, looked up): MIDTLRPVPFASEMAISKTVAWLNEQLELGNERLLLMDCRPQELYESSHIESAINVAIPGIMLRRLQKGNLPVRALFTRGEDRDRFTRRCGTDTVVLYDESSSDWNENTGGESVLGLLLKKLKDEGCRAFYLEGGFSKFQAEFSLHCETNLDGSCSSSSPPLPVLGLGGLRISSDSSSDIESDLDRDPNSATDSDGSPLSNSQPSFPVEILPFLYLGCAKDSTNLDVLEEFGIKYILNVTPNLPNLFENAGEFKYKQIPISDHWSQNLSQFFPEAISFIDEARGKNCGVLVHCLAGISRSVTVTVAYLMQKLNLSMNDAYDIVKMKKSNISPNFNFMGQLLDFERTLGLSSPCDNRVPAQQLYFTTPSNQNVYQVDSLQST

Regarding `CCCCc1[nH]c(=O)c(C#N)c2c1CSC(C)(C)C2`, the cell count in [1] came out at 551. Moreover, the inhibition in assay [1] was 0.5% (inactive); in assay [2] it was -122% (inactive); in assay [4], 17.4% (inactive); in assay [9], 0.152% (inactive). For the same compound, the nuclei count in assay [2] came to 132%. Moreover, the z-score in assay [3] (setting [10]) is 0.749; in assay [3] (setting [11]), 0.642; in assay [3] (setting [12]), -1.4. The values for the fluorescence slope in assay [5] and in assay [7] were -0.482 (inactive) and 0.00497 (inactive), respectively. Also, the NADPH fluorescence slope in assay [6] was -0.000112 (inactive). Also, the result in assay [8] was inactive.

On to `CC1(C)Cc2c(c(N3CCOCC3)nc3sc4c(=O)[nH]cnc4c23)CS1`, for which, in assay [1], the cell count came to 493. In addition, the inhibition was -5.7% (inactive) in assay [1], 10.3% (inactive) in [2], 7.93% (inactive) in assay [4] and 28.7% (inactive) in [9]. In assay [2], this compound showed a nuclei count of 100%. Moreover, the results for the z-score in [3] (setting [10]), in assay [3] (setting [11]) and in assay [3] (setting [12]) were -0.312, 0.705 and 1.1, respectively. Moreover, the fluorescence slope in [5] was -0.44 (inactive); in assay [7], 0.00568 (inactive). For the same compound, the NADPH fluorescence slope in assay [6] is -1.9e-05 (inactive). Moreover, the outcome in assay [8] was inactive.

For `CCCCSc1nc(N)c(C#N)c(-c2cccs2)c1C#N`, in assay [1], the cell count came to 652. The inhibition was -3.4% (inactive) in assay [1], -1.9% (inactive) in assay [2], -4.7% (inactive) in assay [4] and -8.35% (inactive) in assay [9]. Further, the nuclei count in [2] is 141%. In addition, the values for the z-score in [3] (setting [10]), in [3] (setting [11]) and in [3] (setting [12]) were 1.43, 0.907 and -0.946, respectively. The fluorescence slope in [5] is -0.432 (inactive); in assay [7] it was 0.00886 (inactive). For the same compound, the NADPH fluorescence slope in [6] is -1.7e-05 (inactive). Also, in [8], the compound was called inactive.

As for `COc1ccc2c(c1OC)C(=O)N1c3ccccc3C(=O)N(c3ccccc3F)C21` (stereo not drawn), the cell count in [1] turned out to be 708. The inhibition in assay [1] was -7.9% (inactive); in assay [2] it was -37.7% (inactive); in assay [4] it was 5.35% (inactive); in assay [9] it was 3.94% (inactive). The compound also registered a nuclei count in assay [2] of 134%. Moreover, the z-score in assay [3] (setting [10]) is 0.797; in assay [3] (setting [11]) it was -1.74; in assay [3] (setting [12]), -0.312. Moreover, the fluorescence slope in assay [5] was -0.444 (inactive); in assay [7], 0.00636 (inactive). Besides, the NADPH fluorescence slope in assay [6] was -5.7e-05 (inactive). Moreover, the result in assay [8] was inactive.

For the compound `COC(=O)C(NC(=O)c1ccccc1)(Nc1nccs1)C(F)(F)F` (stereo not drawn), in assay [1], the cell count came to 677. In addition, the inhibition in assay [1] was -5.5% (inactive); in [2] it was -7.4% (inactive); in assay [4], 22.1% (inactive); in assay [9] it was -5.27% (inactive). The compound further came in with a nuclei count in assay [2] of 159%. Further, the z-score in [3] (setting [10]) was 1.36; in assay [3] (setting [11]), -0.846; in assay [3] (setting [12]) it was 0.224. In addition, the fluorescence slope in assay [5] is -0.474 (inactive); in [7] it was 0.00463 (inactive). The NADPH fluorescence slope in assay [6] is -2.6e-05 (inactive). Moreover, the compound was called inactive in assay [8].

For `CC(NC(=O)NCc1cccnc1)(C(F)(F)F)C(F)(F)F`, in assay [1], the cell count came to 708. In addition, the inhibition in assay [1] is -13.6% (inactive); in assay [2] it was -45% (inactive); in [4], -2.09% (inactive); in assay [9], 10.1% (inactive). Also, the nuclei count in [2] worked out at 138%. Moreover, the z-score was -0.926 in assay [3] (setting [10]), 1.23 in assay [3] (setting [11]) and 1.47 in assay [3] (setting [12]). Also, the figures for the fluorescence slope in assay [5] and in assay [7] were -0.446 (inactive) and 0.00505 (inactive), respectively. Also, the NADPH fluorescence slope in [6] was -4.7e-05 (inactive). The compound was called inactive in [8].

Turning to `O=S(=O)(c1cccc2nsnc12)N1CCN(C/C=C/c2ccccc2)CC1`, the cell count in assay [1] turned out to be 680. The inhibition in [1] was 3.2% (inactive); in assay [2] it was 16.6% (inactive); in [4], 1.9e-07% (inactive); in [9], 45.8% (inactive). Besides, the nuclei count in assay [2] came to 117%. The z-score is -0.555 in assay [3] (setting [10]), -0.43 in assay [3] (setting [11]) and 0.591 in [3] (setting [12]). Besides, the fluorescence slope in [5] was -0.527 (inactive); in assay [7] it was 0.00411 (inactive). Also, in [6], the NADPH fluorescence slope was -5.7e-05 (inactive). The compound was classed as inactive in assay [8].

Regarding `CN(C)CCCNCCCCNC(=O)/C=N/O`, the cell count in assay [1] worked out at 458. The inhibition in [1] was 3.8% (inactive); in [2], -56.6% (inactive); in [4], 17.7% (inactive); in assay [9], 6.6% (inactive). For the same compound, in assay [2], the nuclei count is 143%. Further, the z-score in [3] (setting [10]) is -0.174; in [3] (setting [11]), -0.575; in assay [3] (setting [12]) it was 1.08. In addition, the fluorescence slope in [5] is -0.441 (inactive); in assay [7], 0.00523 (inactive). The NADPH fluorescence slope in assay [6] is -3.9e-05 (inactive). For the same compound, in assay [8], the compound was classed as inactive.

Turning to `C/C(=N\O)c1c(C)c2ccccc2n1C`, the cell count in assay [1] was 553. The inhibition is -7.3% (inactive) in assay [1], -33% (inactive) in [2], 11.9% (inactive) in [4] and 15.1% (inactive) in assay [9]. This compound gave a nuclei count in [2] of 155%. In addition, the z-score in assay [3] (setting [10]) is 0.633; in assay [3] (setting [11]) it was -0.875; in [3] (setting [12]), 0.794. The fluorescence slope in assay [5] is -0.374 (inactive); in assay [7] it was 0.00461 (inactive). Moreover, the NADPH fluorescence slope in [6] is -3.2e-05 (inactive). Moreover, the outcome in [8] was inactive.

Regarding `CCOc1ccc(-c2nc(C#N)c(N3CCN(CC)CC3)o2)cc1`, the cell count in assay [1] worked out at 416. Moreover, the inhibition is 0.1% (inactive) in assay [1], -29.1% (inactive) in [2], -2.69% (inactive) in [4] and 5.29% (inactive) in assay [9]. This compound came in with a nuclei count in assay [2] of 129%. Moreover, the z-score in [3] (setting [10]) amounted to 0.554; in [3] (setting [11]), 0.103; in assay [3] (setting [12]), 0.968. Further, the fluorescence slope in [5] was -0.498 (inactive); in assay [7], 0.00446 (inactive). In addition, the NADPH fluorescence slope in assay [6] is -0.00012 (inactive). For the same compound, the result in assay [8] was inactive.

For the compound `Clc1ccc(-n2ncc3c(N4CCCC4)ncnc32)cc1`, the cell count in [1] was determined as 589. Besides, the inhibition in [1] was -9.4% (inactive); in [2], -131% (inactive); in assay [4] it was 7.42% (inactive); in assay [9], 134% (active). This compound yielded a nuclei count in assay [2] of 94.9%. Besides, the z-score in [3] (setting [10]) was -3.24; in assay [3] (setting [11]) it was 1.27; in assay [3] (setting [12]), 1.5. Moreover, the fluorescence slope in assay [5] is -0.411 (inactive); in assay [7] it was 0.00915 (inactive). Also, the NADPH fluorescence slope in assay [6] is -5e-05 (inactive). Further, the compound was called inactive in [8].

Values taken from PubChem BioAssay.
